Published values pooled from the literature.
Protocols differ between the studies behind these lines.
Target: Serine-protein kinase ATM (ATM, Homo sapiens, UniProt Q13315)

COc1cccc2c(NCc3ccccc3)nc(-n3c(N)nc4ccccc43)nc12 has an inhibition of -4.3% (target engagement in cells; inhibitor; chemoproteomics; 20 mM).
For Cc1ccc(C(=O)NCc2ccsc2)cc1C#Cc1cn(C(C)C)c2ncnc(N)c12, the activity vs control was 101% (enzyme activity; inhibitor; 1 µM).
The inhibition of CCCCNc1ncc2c(-c3ccc(F)cc3)nn(C[C@H]3CC[C@H](N)CC3)c2n1 is reported as 57.4% (target engagement in cells; inhibitor; chemoproteomics; 20 mM).
For Cc1cc(NC(=O)c2cccc3cc(-c4cccc5[nH]nc(N)c45)ccc23)ccc1F, the activity vs control was 94% (enzyme activity; inhibitor; 0.1 µM).
With Cc1ccc(NC(=O)c2ccc(C)c(C(F)(F)F)c2)cc1C#Cc1nn(C2CCC(O)CC2)c2ncnc(N)c12 (centres unmarked) the remaining signal was 102% (cell-free assay; 10 µM).
The remaining activity of Cc1cnc(NC2CCOCC2)nc1-n1cnc(C(=O)NC(CN)c2cc(F)cc(Cl)c2)c1 (centres unmarked) is reported as 102% (enzyme activity; inhibitor; radiometric; 1 µM).
COc1cc(Cl)c(C(=O)N[C@@H](CN[C@H]2CC[C@@H](N)CC2)Cc2ccc(C#N)cc2)cc1-c1ccc(CN[C@H](C)c2ccc(C)cc2)o1 has a remaining activity of 106% (enzyme activity; inhibitor; 1 µM).
For CN1CC(Oc2cnc(C#N)cc2-c2ccn3nc(NC(=O)C4CC4)cc3c2)C1, the inhibition was 14% (enzyme activity; inhibitor; 1 µM).
